In ChEMBL document CHEMBL2434951, “Synthesis and antimicrobial activity of polyhalobenzonitrile quinazolin-4(3H)-one derivatives” (2013):
Values after ≈ are worked out from the molar mass of the structure shown.

How the values were obtained:
Assay type in all cases: functional
Candida albicans [1] = test: Fungicidal activity against Candida albicans ATCC 10231 after 18 to 24 hrs; conditions: read-out: MFC99.9
How it was run: (§1)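 After the liquid dilution MIC tubes, 0.1 mL from each tube spread on agar plates. Colonies counted after 18–24 h incubation at 35 °C. MBC taken as the lowest drug concentration killing 99.9% of the inoculum.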

Staphylococcus aureus [2] = test: Antibacterial activity against Staphylococcus aureus ATCC 6538 assessed as growth inhibition after 24 hrs by liquid dilution method; conditions: ATCC 6538, 24 h
How it was run: (§2)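 Liquid (tube) dilution. Compounds and positive controls in DMSO at 11 concentrations from 0.98 upward. Each tube held 1 mL compound solution plus bacterial or fungal inoculum and sterile water. Incubated 24 h, then checked for turbidity; MIC is the lowest concentration without growth. Chlorothalonil, norfloxacin and fluconazole as standards.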

Candida albicans [3] = test: Antifungal activity against Candida albicans ATCC 10231 assessed as growth inhibition after 24 hrs by liquid dilution method; conditions: ATCC 10231, 24 h; how it was run: as §2
Pseudomonas aeruginosa [4] = test: Antibacterial activity against Pseudomonas aeruginosa ATCC 15442 assessed as growth inhibition at 1000 ug/mL after 24 hrs by disk diffusion assay; conditions: ATCC 15442, 24 h, read-out: DIZ
How it was run: (§3)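 Disk diffusion on nutrient agar, inoculum spread evenly. Disks of 6 mm Whatman No. 1 paper, dry-heat sterilized at 121 °C for 1 h, soaked in test compound at 1000 (micro)g/mL. Norfloxacin and chlorothalonil disks as positive controls, DMSO disks as negative control. Plates incubated 24 h at 37 °C. Inhibition zone diameter measured in mm.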

Staphylococcus aureus [5] = test: Antibacterial activity against Staphylococcus aureus ATCC 6538 assessed as growth inhibition at 1000 ug/mL after 24 hrs by disk diffusion assay; conditions: ATCC 6538, 24 h, read-out: DIZ; how it was run: as §3
Staphylococcus aureus [6] = test: Bactericidal activity against Staphylococcus aureus ATCC 6538 after 18 to 24 hrs; conditions: read-out: MBC99.9; how it was run: as §1
Escherichia coli [7] = test: Antibacterial activity against Escherichia coli ATCC 8099 assessed as growth inhibition after 24 hrs by liquid dilution method; conditions: ATCC 8099, 24 h; how it was run: as §2
Escherichia coli [8] = test: Antibacterial activity against Escherichia coli ATCC 8099 assessed as growth inhibition at 1000 ug/mL after 24 hrs by disk diffusion assay; conditions: ATCC 8099, 24 h, read-out: DIZ; how it was run: as §3
Bacillus cereus [9] = test: Antibacterial activity against Bacillus cereus ATCC 14579 assessed as growth inhibition after 24 hrs by liquid dilution method; conditions: ATCC 14579, 24 h; how it was run: as §2
Bacillus cereus [10] = test: Antibacterial activity against Bacillus cereus ATCC 14579 assessed as growth inhibition at 1000 ug/mL after 24 hrs by disk diffusion assay; conditions: ATCC 14579, 24 h, read-out: DIZ; how it was run: as §3
Candida albicans [11] = test: Antifungal activity against Candida albicans ATCC 10231 assessed as growth inhibition at 1000 ug/mL after 24 hrs by disk diffusion assay; conditions: ATCC 10231, 24 h, read-out: DIZ; how it was run: as §3
Pseudomonas aeruginosa [12] = test: Antibacterial activity against Pseudomonas aeruginosa ATCC 15442 assessed as growth inhibition after 24 hrs by liquid dilution method; conditions: ATCC 15442, 24 h; how it was run: as §2
Bacillus cereus [13] = test: Bactericidal activity against Bacillus cereus ATCC 14579 after 18 to 24 hrs; conditions: read-out: MBC99.9; how it was run: as §1

Row | MIC (Staphylococcus aureus [2]) [µg/mL] | MIC (Candida albicans [3]) [µg/mL] | MIC (Escherichia coli [7]) [µg/mL] | MIC (Bacillus cereus [9]) [µg/mL] | MIC (Pseudomonas aeruginosa [12]) [µg/mL] | Structure (SMILES) | MFC (Candida albicans [1]) [µg/mL] | zone of inhibition at 1000 µg/mL (Pseudomonas aeruginosa [4]) [mm] | zone of inhibition at 1000 µg/mL (Staphylococcus aureus [5]) [mm] | MBC (Staphylococcus aureus [6]) [µg/mL] | zone of inhibition at 1000 µg/mL (Escherichia coli [8]) [mm] | zone of inhibition at 1000 µg/mL (Bacillus cereus [10]) [mm] | zone of inhibition at 1000 µg/mL (Candida albicans [11]) [mm] | MBC (Bacillus cereus [13]) [µg/mL]
1 | 0.8 (≈ 1.6 µM) | 1.7 (≈ 3.4 µM) | 6.5 (≈ 13 µM) | 0.7 (≈ 1.4 µM) | 1.7 (≈ 3.4 µM) | N#Cc1c(Cl)c(Cl)c(Nc2ccc(Nc3ccc(F)cc3)c3c(=O)[nH]cnc23)c(C#N)c1Cl | 52.1 (≈ 104 µM) | 11 | 11.5 | 6.5 (≈ 13 µM) | 9 | 18 | 10.5 | 6.5 (≈ 13 µM)
2 | 3.3 (≈ 7.61 µM) | 0.5 (≈ 1.15 µM) | 1.3 (≈ 3 µM) | 0.8 (≈ 1.84 µM) | 2 (≈ 4.61 µM) | CN(C)c1ccc(Nc2c(Cl)c(Cl)c(C#N)c(Cl)c2C#N)c2nc[nH]c(=O)c12 | 7.8 (≈ 18 µM) | 15 | 14.3 | 2.6 (≈ 6 µM) | 19 | 18 | 15.5 | 3.3 (≈ 7.61 µM)
